# Bioassay records deposited in PubChem by The Scripps Research Institute Molecular Screening Center.
# NPY Y2 blocker = NPY-Y2 (human) receptor antagonism; NPY-Y2 expressing cells, antagonist mode; inhibition, % at 2.7 µM; AID 793; P49146; 140,000 tested, 0.99% active;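 also: 0% = vehicle with agonist challenge and 100% = reference antagonist with challenge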
# S1P4 agonist = human S1P4 receptor agonism; O95977; S1P4-expressing cell line, agonist reporter assay; activation, % at 4.98 µM; 220,000 tested, 0.35% active; AID 1509; in the data active = activation above about 11%;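 also: 0% = DMSO vehicle and 100% = reference agonist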
# Target sequence (O95977 whole entry, looked up): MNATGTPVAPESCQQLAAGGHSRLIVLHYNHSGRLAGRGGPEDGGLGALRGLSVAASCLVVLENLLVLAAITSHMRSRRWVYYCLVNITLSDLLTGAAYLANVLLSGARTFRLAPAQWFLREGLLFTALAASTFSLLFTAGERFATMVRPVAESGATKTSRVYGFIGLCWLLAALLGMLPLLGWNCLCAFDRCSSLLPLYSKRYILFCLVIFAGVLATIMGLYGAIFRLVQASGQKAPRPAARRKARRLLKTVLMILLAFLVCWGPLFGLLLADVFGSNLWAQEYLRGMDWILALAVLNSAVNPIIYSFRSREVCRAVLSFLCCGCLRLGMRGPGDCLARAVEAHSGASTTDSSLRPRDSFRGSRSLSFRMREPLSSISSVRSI
# NPY1 pot ag = potentiates or activates human NPY-Y1 receptor | NPY-Y1 expressing cells, potentiator/agonist activation | activation, % at 3.6 µM | 220,000 tested, 0.37% active | AID 1304 | P25929; in the data active = activation above about 33%, passing the limit was not always enough;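 also: cells stimulated with NPY at EC10 then isoproterenol at EC100; 0% = low agonist plus stimulus and 100% = saturating agonist plus stimulus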
# NPY Y1 blocker = blocks the human neuropeptide Y Y1 receptor; 200,000 tested, 1% active; HEK293-CNG Y1 cells, membrane potential fluorescence; NPY at EC95, then isoproterenol; P25929; AID 1040; inhibition, % at 3.6 µM;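 active = inhibition above the campaign mean inhibition of all tested compounds plus 3 SD, cut at about 20% in these data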;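 also: 0% = DMSO wells given NPY plus isoproterenol and 100% = isoproterenol alone without NPY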
#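 Assay system: HEK293 cells with Y1 receptor plus CNG channel | Probe or stimulus: NPY (25 nM), isoproterenol (1 µM), Ro 20-1724 (25 µM) | Timing: Compound incubation 1 h at room temperature, readout 45 min post-stimulation | Measured by: Membrane-potential fluorescent dye readout | Benchmarks: High control isoproterenol alone, low control NPY with isoproterenol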
# NPY-Y2 PAM-ag = potentiates or activates human NPY-Y2 receptor. P49146. cells expressing NPY-Y2, potentiator/agonist read-out. activation, % at 3.6 µM. 220,000 tested, 0.45% active; in the data active = activation above about 27%;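 also: cells stimulated with NPY near EC25 plus isoproterenol at EC100; 0% = vehicle plus submaximal agonist and 100% = vehicle plus saturating agonist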
# S1P4 antag = antagonists of human S1P4 receptor; S1P4-expressing cells, antagonist mode, reporter read-out; O95977; 220,000 tested, 0.26% active; inhibition, % at 4.98 µM; in the data active = inhibition above about 29%;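 also: 0% = wells stimulated with agonist and 100% = vehicle wells without agonist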
# NPY1 antag conf = confirmation of human neuropeptide Y receptor Y1 antagonists. shares compounds with NPY Y1 blocker. HEK293-CNG NPY-Y1, membrane potential fluorescence, cAMP; NPY challenge against isoproterenol-raised cAMP. 1,200 tested, 21% active. inhibition, % at 3.6 µM. AID 1254; in the data active = inhibition above about 20%;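 also: 0% = vehicle with agonist plus stimulus and 100% = stimulus alone without agonist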
# NPY2 antag ctr = counter-screen for NPY-Y1 antagonists: human NPY-Y2 antagonism | HEK293 NPY-Y2 CNG membrane potential fluorescence; cells given NPY, then isoproterenol | inhibition, % at 3.6 µM | 1,200 tested, 28% active | shares compounds with NPY Y1 blocker;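 also: 0% = DMSO with agonist challenge and 100% = reference antagonist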
# * = called active by the depositor; x = no result given. Most compounds without a hit are left out; they make up all but 2.4% or so of the library. Rule as the data show it, unless noted: active = inhibition above about 17%; inactive = the rest.
SMILES,NPY Y2 blocker,S1P4 agonist,NPY1 pot ag,NPY Y1 blocker,NPY-Y2 PAM-ag,S1P4 antag,NPY1 antag conf,NPY2 antag ctr
Cc1cc(C)c(OCC(=O)Nc2nnc(-c3ccco3)o2)c(C)c1,x,0.8,-17.3,30.7*,-9.5,5.0,10.3,11.1
O=C(CCCc1cccs1)Nc1nc(-c2ccc(F)cc2)cs1,14.7,-0.4,-32.6,25.4*,-10.4,-13.6,18.7,16.1
Cc1ccc(NC(=S)NCCN(C2CCCCC2)C2CCCC2)cc1C,x,-1.4,-12.3,27.5*,-1.9,20.0,8.1,12.7
CCc1nc(N[C@H](C(=O)O)C(C)C)c2oc3ccccc3c2n1,x,0.3,-49.4,x,-22.0,11.5,x,x
O=C(COC(=O)CCc1c[nH]c2ccccc12)Nc1cc([N+](=O)[O-])ccc1Cl,7.6,-0.7,-23.8,27.3*,-2.7,11.6,9.0,8.4
COc1ccc(CN(CC2CCCO2)C(=O)c2cc3ccccc3oc2=O)cc1 (configuration not stated),x,0.6,3.3,36.9*,5.2,-7.8,0.1,0.7
Cc1ccc(-n2cc(CNCCCn3ccnc3C)c(-c3ccc(F)cc3)n2)cc1,x,2.3,-20.4,28.0*,-33.2,-6.7,25.2*,34.6*
COc1ccc2[nH]c(=O)c(CN(Cc3ccco3)Cc3nnnn3Cc3ccccc3)cc2c1,4.4,-0.9,-9.7,-3.9,-0.1,8.7,x,x
CCSc1nc(C2CC2)cc(-c2cccs2)c1C#N,3.4,1.8,-17.6,21.8*,-17.1,1.1,6.9,7.8
CCN(Cc1ccccc1)C(c1ccncc1)c1nnnn1C(C)(C)C (configuration not stated),4.5,-0.8,2.9,5.5,15.0,-5.8,x,x
O=C1CC(N2CCSCC2)C(=O)N1c1cccc(Cl)c1 (configuration not stated),x,-0.7,-4.0,-0.2,4.6,-3.2,x,x
CCOc1ccccc1NC(=O)c1ccccc1-c1nc(-c2ccccc2OC)no1,15.9,0.5,-73.5,42.5*,-72.6,-3.2,23.5*,22.8*
CCc1nccn1S(=O)(=O)c1ccc2ccc(C)cc2c1,15.3,1.3,-35.9,33.5*,-43.3,7.4,16.3,15.0
C(=C\c1ccccc1)/CN1CCN(c2ncnc3c2oc2ccccc23)CC1,13.6,2.0,5.8,26.0*,-26.3,-16.4,10.6,16.1
O=C1CSC(c2cccnc2)N1c1ccccc1 (configuration not stated),x,-0.2,-15.4,x,8.1,7.7,x,x
CC12COC3(C(=O)Nc4ccc5ccccc5c4)CC1CCC32C (configuration not stated),x,-1.5,-19.0,22.9*,-19.8,-0.4,13.0,24.1*
CCSc1nc(-c2ccc(OC)cc2)cc(-c2ccccc2)c1C#N,1.4,1.7,-49.2,-3.8,-16.9,-12.9,x,x
CCOc1cc(CNCCCN2CCOCC2)cc(Br)c1OCC(=O)Nc1cccc(C(F)(F)F)c1,12.3,0.6,-43.4,27.1*,-29.3,-6.6,17.1,23.6*
O=Cc1cc(N=Nc2cccc(C(=O)O)c2)ccc1O,x,0.6,14.4,-3.8,-1.4,7.2,x,x
COc1ccc(OCC(=O)O/N=C(\N)Cc2ccc(Cl)cc2)cc1,9.6,0.4,-47.0,22.5*,-12.5,-3.5,6.7,6.7
CC(C)CC1(C)NC(=O)N(CC(=O)Nc2ccc3c(c2)CCC3)C1=O (configuration not stated),x,0.9,-9.7,1.3,-4.8,-5.1,x,x
Cc1ccc(N(C(=O)c2nsc(Cl)c2Cl)C(C(=O)NC2CCCC2)c2ccc(O)cc2)cc1C (configuration not stated),4.1,1.6,-14.3,0.1,-7.4,-2.1,x,x
CSc1ccc(CN(C)C(C)C(=O)NCc2ccccc2)cc1 (configuration not stated),x,-1.1,-6.4,7.5,-7.9,-6.2,x,x
Cc1ccc2nc(C)c3c(c2c1)N(c1ccc(F)cc1)CC3,x,1.2,-69.3,x,-79.3,-15.4,x,x
COC(=O)CNC(c1ccccc1)c1cc(Br)ccc1NS(=O)(=O)c1ccccc1 (configuration not stated),16.6,-0.5,-31.0,26.7*,-2.6,-10.3,-1.3,3.5
SMILES,NPY Y2 blocker,S1P4 agonist,NPY1 pot ag,NPY Y1 blocker,NPY-Y2 PAM-ag,S1P4 antag,NPY1 antag conf,NPY2 antag ctr
CC(C)c1ccc2[nH]c3nc(SCC(=O)N4CCOCC4)nnc3c2c1,x,0.0,2.6,2.1,9.9,-1.0,x,x
N/N=C1\CCCc2c1[nH]c1ccc([N+](=O)[O-])cc21,x,0.1,10.0,x,3.1,-7.7,x,x
COc1cc(NC(=O)c2ccc([N+](=O)[O-])o2)ccc1NC(=O)c1cccs1,x,-1.3,-1.1,2.6,2.8,16.5,x,x
O=C(Nc1cccc(C(F)(F)F)c1)n1cc(-c2ccccn2)c(N2CCOCC2)n1,x,-2.2,-1.4,3.5,6.0,18.2,x,x
c1ccc(CN(Cc2ccccc2)c2nn[nH]n2)cc1,x,-0.6,-16.0,3.7,-5.5,-19.3,x,x
O=[N+]([O-])c1ccc(O)c(/C=N/NC2=NS(=O)(=O)c3ccccc32)c1,x,-1.2,-9.8,35.1*,-13.4,-26.2,0.4,2.3
CN(C)CCN(C(=O)c1ccc(S(=O)(=O)N(C)c2ccccc2)cc1)c1nc2cc3c(cc2s1)OCCO3,x,-0.6,-25.6,x,0.1,-4.9,x,x
O=C(COC(=O)CSc1ccc2ccccc2c1Br)NC1CC1,x,1.8,-38.4,25.1*,-30.9,-11.3,14.6,11.8
O=C(Cc1ccccc1)Nc1c2c(nn1-c1cccc(Cl)c1)CS(=O)(=O)C2,9.4,0.5,-13.0,21.5*,-16.3,20.5,16.6,7.5
O=C(CSc1cccc2cccnc12)N/N=C/c1ccc(O)cc1,x,1.2,-11.0,x,4.0,3.8,x,x
CCOC(=O)c1oc2ccc(/C=N/O)c(Cl)c2c1C,x,0.6,-15.1,6.4,2.6,-3.9,x,x
COc1cccc2c3c(c(C)nc12)CCN3c1ccccc1,x,-0.5,-45.5,23.5*,-21.0,-3.6,19.3,21.2*
O=C(c1ccccn1)N(Cc1cccs1)C1(C(=O)NC2CCCCC2)CCCCC1,x,1.1,7.5,44.0*,-10.7,-30.2,15.4,7.3
COc1ccc(-n2cc(CNCc3cnc4ccccn34)c(-c3cccc(F)c3)n2)cc1,x,-0.1,-20.0,9.4,-19.9,-7.0,x,x
CCC(C)(C)n1nnnc1C(c1ccc(C)cc1)N1CCSCC1 (configuration not stated),15.8,1.8,13.1,24.2*,-14.1,4.1,12.6,4.8
COc1ccc(-c2c[n+](CC(=O)OC3CC(C)CCC3C(C)C)c3n2CCC3)cc1 (configuration not stated),x,-0.7,-47.1,75.4*,-6.8,-19.6,61.1*,34.9*
Cc1cccc(C2c3[nH]c4ccccc4c3CCN2Cc2cccn2-c2ncccn2)c1 (configuration not stated),x,-0.8,-22.7,32.4*,-4.0,-11.9,13.7,13.8
CCOC(=O)c1[nH]c(C)c(C(=O)N2CCc3ccccc32)c1C,5.2,-3.3,-13.9,31.9*,-9.8,6.3,-0.1,9.3
COc1cc(C(=O)N/N=C/c2sccc2C)cc(OC)c1OC,x,0.9,0.6,50.2*,-5.2,20.4,2.6,12.0
O=C(O)c1ccc(N/N=C/c2ccc(-c3cc(Cl)ccc3Cl)o2)cc1,x,4.2,-0.9,x,5.9,19.8,x,x
